Compound activity: PubChem BioAssay, Broad Institute
This is a sample that favours compounds with a hit; in the whole collection about 3.5% have one here.
FN deposition inh = fibronectin deposition inhibition; AH1F fibroblasts, Alexa488-fibronectin deposition fluorescence, overnight; inhibition, % at 12.6 µM; 350,000 compounds, 0.086% hits;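 active means mean inhibition across replicates of 30% or more, regardless of how many single replicates reach that level; inconclusive means mean under 30% yet at least half of replicates reach 30%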
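Material: AH1F fibroblast monolayer depositing Alexa488-labelled fibronectin into matrix / Amount: 10000 AH1F cells per well / Signal: fluorescence 485/525 nm / Medium: DMEM, 2% serum / Compound: single dose, pinned / Incubation: 1 h cell adhesion before compound, then overnight fibronectin incubation / Reagent: Alexa488-FN, 24 nM final / Read-out: inhibition of fibronectin deposition signal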
DENV2 CPE = inhibitors of DENV2 cytopathic effect; DENV2-infected cells, cytopathic effect rescue, plate reader; CPE inhibition, % at 9.99 µM; 350,000 compounds, 1.7% hits; AID 651640; in the data active means CPE inhibition above about 20%, passing the limit was not always enough; inconclusive means no clear call, values can overlap the other calls; tested in BHK-21 cells
PglD inh = inhibitors of Campylobacter jejuni PglD acetyltransferase; 360,000 compounds, 0.098% hits; AID 602405; inhibition, % at 12.5 µM; purified PglD enzyme, DTNB colorimetric CoA detection; in the data active means inhibition above about 16%, passing the limit was not always enough; inconclusive means no clear call, values can overlap the other calls
HIV Env fusion = HIV envelope-mediated fusion inhibition | AID 651610 | HeLa-JRFL Env/CEM21 cell fusion, luciferase | 360,000 compounds, 1.1% hits | inhibition, % at 12.3 µM;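 active means mean replicate inhibition score of at least 50 and every replicate individually at or above 50; inconclusive means only one of the two criteria met; inactive means mean below 50 and not all replicates reaching 50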
PGC1a acetyl inh = PGC1a acetylation modulation, inhibitor mode; U2OS PGC1a acetylation, AlphaScreen anti-acetyl-lysine; with virally co-expressed GCN5 acetyltransferase; inhibition, % at 15.6 µM; 350,000 compounds, 0.17% hits; AID 651687;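 active means every replicate shows inhibition of at least 40%; inconclusive means mean inhibition at least 40% but some replicate below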
Ecoli rRNA inh = selective bacterial rRNA inhibition in E. coli; GFP signal change (wild-type ribosome), % (concentration not given with the values); AID 720706; E. coli WT GFP vs humanized-ribosome RFP mutants, fluorescence, 24 h; active compounds read low; DMSO median 0, no signal -100; 350,000 compounds, 1.6% hits;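 active means significant combined selectivity score with lowered wild-type GFP, culture density cut under 30%, mutant RFP and density less affected; inactive means any of these conditions unmet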
AID977621 = growth inhibition of wild-type GFP E. coli, dose response, H69 mutant RFP, cherry-pick | E. coli wild-type GFP strain growth, fluorescence, 24 h | activity change, negative = inhibition at 50 µM | 1,900 tested, under 10 active | shares compounds with Ecoli rRNA inh;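 active means Wild-type ribosome reporter drop at least double the humanized mutant ribosome reporter drop, growth loss under a set limit; inconclusive means no clear call, values can overlap the other calls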;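 further: wild-type GFP and H69 mutant RFP strains grown together 50/50 in each well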
AID977628 = growth of wild-type and h24-humanized E. coli strains – h24 mutant RFP vs wild-type GFP, cherry-pick, dose response | shares compounds with Ecoli rRNA inh | E. coli WT GFP strain growth, fluorescence, 24 h | activity change, negative = inhibition at 50 µM | 1,900 tested, under 10 active | AID 977628;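 active means compound lowering the normal-ribosome reporter at least twice as much as the humanized-ribosome reporter, growth loss under a set limit; inconclusive means no clear call, values can overlap the other calls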;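 further: wild-type GFP and h24 humanized RFP strains co-cultured 1 to 1 per well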
Numbers stand for hits; ! = not confirmed by another sample.

Screening CCNC(=O)C[C@@H]1CC[C@H]2[C@H](COc3ccc(NC(=O)Nc4cccc(Cl)c4)cc3C(=O)N2C)O1 returned FN deposition inh inactive, DENV2 CPE inactive, PglD inh inactive, HIV Env fusion inactive, PGC1a acetyl inh inactive and Ecoli rRNA inh inactive.
`COc1ccc(NC(=O)Nc2cccc3c2O[C@H](CN(C)S(=O)(=O)c2ccc(Cl)cc2)[C@@H](C)CN([C@H](C)CO)C3=O)cc1` gave DENV2 CPE inactive, PglD inh inactive, HIV Env fusion inactive, PGC1a acetyl inh inactive, Ecoli rRNA inh inactive and AID977628 inconclusive.
`COCC#Cc1cnc2c(c1)C(=O)N([C@H](C)CO)C[C@H](C)[C@H](CN(C)C(C)=O)O2` gave FN deposition inh inactive, DENV2 CPE inactive, PglD inh inactive, HIV Env fusion inactive, PGC1a acetyl inh inactive and Ecoli rRNA inh inactive.
Screening O=C1c2cccc3cccc(c23)C(=O)N1CCCn1ccnc1 returned FN deposition inh inactive, DENV2 CPE inactive, PglD inh inactive, HIV Env fusion inactive, PGC1a acetyl inh inactive, Ecoli rRNA inh -21, AID977621 inactive and AID977628 inconclusive.
Screening COc1ccc(NC(=O)N(C)C[C@@H]2OCCCC[C@@H](C)Oc3ccc(NC(=O)Nc4c(C)noc4C)cc3C(=O)N([C@H](C)CO)C[C@H]2C)cc1 returned DENV2 CPE inactive, PglD inh inactive, HIV Env fusion inactive, PGC1a acetyl inh inactive and Ecoli rRNA inh inactive.
COc1ccccc1-c1ccc2c(c1)O[C@@H](CN(C)S(=O)(=O)c1ccc(C)cc1)[C@@H](C)CN([C@H](C)CO)S2(=O)=O was read as DENV2 CPE inactive, PglD inh inactive, HIV Env fusion inactive, PGC1a acetyl inh inactive and Ecoli rRNA inh inactive.
`Cc1noc(C)c1NC(=O)Nc1ccc2c(c1)C(=O)N([C@@H](C)CO)C[C@@H](C)[C@H](CN(C)C)OCCCC[C@H](C)O2` gave DENV2 CPE inactive, PglD inh inactive, HIV Env fusion inactive, PGC1a acetyl inh inactive and Ecoli rRNA inh inactive.
ClCC1CSC(=NC23CC4CC(CC(C4)C2)C3)O1 (centres undefined) was read as FN deposition inh inactive, DENV2 CPE inactive, HIV Env fusion inactive, PGC1a acetyl inh inactive and Ecoli rRNA inh inactive.
For C[C@@H]1CN([C@@H](C)CO)C(=O)c2cc(NC(=O)Nc3cccc4ccccc34)ccc2O[C@@H]1CN(C)C(=O)Nc1ccc2c(c1)OCO2 the results were DENV2 CPE inactive, PglD inh inactive, HIV Env fusion inactive, PGC1a acetyl inh inactive and Ecoli rRNA inh inactive.
Screening CCOC(=O)[C@]12CCCC=C1N(Cc1ccccc1)C(=O)[C@H](CC(=O)NCCCCc1ccccc1)C2 returned FN deposition inh inactive, DENV2 CPE inactive, HIV Env fusion inactive and Ecoli rRNA inh inactive.
CC1(C(=O)NS(=O)(=O)c2cccs2)CCN1C(=O)C1(c2ccc(Cl)cc2)CCC1 (centres undefined) was read as FN deposition inh inactive, DENV2 CPE inactive, PglD inh inactive, HIV Env fusion inactive, PGC1a acetyl inh inactive, Ecoli rRNA inh -32.5 and AID977621 inactive.
CC(C)NC(=O)N(C)C[C@H]1OCCCC[C@@H](C)Oc2ccc(NC(=O)c3ccccc3)cc2C(=O)N([C@@H](C)CO)C[C@H]1C was read as DENV2 CPE inactive, PglD inh inactive, HIV Env fusion inactive, PGC1a acetyl inh inactive, Ecoli rRNA inh -20, AID977621 inactive and AID977628 inconclusive.
COCC(=O)N1CC[C@@H]2[C@H]1c1cc(-c3ccc(C#N)cc3)ccc1N[C@@H]2CO was read as FN deposition inh inactive, DENV2 CPE inactive, PglD inh inactive, PGC1a acetyl inh inactive and Ecoli rRNA inh inactive.
Screening COc1ccc(-c2cn3cc(Cl)ccc3n2)cc1OC returned DENV2 CPE inactive, PglD inh inactive, PGC1a acetyl inh inactive, Ecoli rRNA inh -26.9 and AID977628 inconclusive.
`C[C@H](CO)N1C[C@H](C)[C@@H](CN(C)C)OCCCC[C@H](C)Oc2ccc(NC(=O)Nc3cccc4ccccc34)cc2C1=O` gave DENV2 CPE inactive, PglD inh inactive, HIV Env fusion inactive, PGC1a acetyl inh inactive, Ecoli rRNA inh inactive, AID977621 inactive and AID977628 inconclusive.
Screening COc1ccc2cc(CO)c3cc(OC)c(OC)cc3c2c1 returned FN deposition inh inactive, DENV2 CPE inactive, PglD inh inactive, HIV Env fusion inactive, Ecoli rRNA inh -28 and AID977621 inactive.
O=C(Cc1ccccn1)NCC[C@H]1CC[C@H](NS(=O)(=O)c2ccc(F)cc2)[C@@H](CO)O1 was read as DENV2 CPE inactive, PglD inh inactive, HIV Env fusion inactive, PGC1a acetyl inh inactive and Ecoli rRNA inh inactive.
For Cc1ccc(N2C(=O)NC(NS(=O)(=O)c3ccccc3)(C(F)(F)F)C2=O)cc1C (centres undefined) the results were FN deposition inh inactive, PglD inh inactive, HIV Env fusion inactive, PGC1a acetyl inh inactive, Ecoli rRNA inh -17 and AID977621 inactive.
`C[C@H]1CCCCO[C@@H](CN(C)C)[C@@H](C)CN([C@@H](C)CO)C(=O)c2cc(NC(=O)Nc3cccc4ccccc34)ccc2O1` gave DENV2 CPE inactive, PglD inh inactive, HIV Env fusion inactive, PGC1a acetyl inh inactive, Ecoli rRNA inh inactive, AID977621 inactive and AID977628 inconclusive.
Screening O=C(c1ccccc1)N1CCN(c2ccc([N+](=O)[O-])c(NCC3CCCO3)c2)CC1 (centres undefined) returned FN deposition inh inactive, DENV2 CPE inactive, PglD inh inactive, HIV Env fusion inactive, PGC1a acetyl inh inactive, Ecoli rRNA inh -32, AID977621 inactive and AID977628 inactive.
For O=S(=O)(c1cnc(Cl)c(Cl)c1)N1CCCc2ccccc21 the results were DENV2 CPE inactive, HIV Env fusion inactive, Ecoli rRNA inh -25, AID977621 inactive and AID977628 inactive.
`COc1ccc(-c2ccccc2)cc1NC(=O)c1ccncc1` gave FN deposition inh inactive, DENV2 CPE inactive, HIV Env fusion inactive, Ecoli rRNA inh -31 and AID977621 inactive.
For CCOC(=O)[C@]12CCCC=C1N(Cc1cccc3ccccc13)C(=O)[C@H](CC(=O)NCc1cccc3ccccc13)C2 the results were FN deposition inh inactive, DENV2 CPE inactive and HIV Env fusion inactive.
For COc1ccc(NS(=O)(=O)c2cc(NC(=O)CNC(=O)c3cccc(OC)c3)ccc2C)cc1 the results were PglD inh inactive, HIV Env fusion inactive, PGC1a acetyl inh inactive, Ecoli rRNA inh -24.6 and AID977621 inactive.
